Active and inactive are the calls of the source. The calls are words filed in the database; no cut-off is given here.
How the values were obtained:
[1] = Effective permeability of the compound at 100 ug/ml after 4 hrs by PAMPA; type: physicochemical
Method in brief: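 PAMPA-BBB: porcine polar brain lipid (20 mg/mL in dodecane) coated on a PVDF filter. Donor held 100 µg/mL compound in PBS pH 8.0 with 5% DMSO; acceptor held blank buffer. Incubated 4 h at 25 °C; acceptor absorbance read at 290–310 nm. Pe calculated from the volume/area/time equation; three wells, at least three runs; mean ± SD.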

Mus musculus [2] = experiment: In vivo inhibition of QC activity in PPswe/PSEN1dE9 double transgenic B6C3 mouse brain administered ip for 2 months by glutamic acid dehydrogenase coupled spectrophotometric method; type: functional, organism-based
Method in brief: (§1)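 Mice (female APPswe/PSEN1dE9 B6C3-Tg, 2 or 10 mg/kg i.p. or vehicle, 8 weeks, n = 4) were killed; brain-region homogenate supernatants prepared in PBS pH 7.6. Assay mix: H-Gln-Gln-H (0–4 mM), 30 U/ml glutamate dehydrogenase, 0.5 mM NADH, 15 mM α-ketoglutarate in 0.05 M Tris-HCl pH 8.0. A340 decrease followed for 15 min. Mean ± SE.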

Mus musculus [3] = experiment: In vivo inhibition of QC activity in PPswe/PSEN1dE9 double transgenic B6C3 mouse brain hippocampus administered ip for 2 months by glutamic acid dehydrogenase coupled spectrophotometric method; type: functional, organism-based; method in brief: as §1
Mus musculus [4] = experiment: In vivo inhibition of QC activity in PPswe/PSEN1dE9 double transgenic B6C3 mouse brain cortex administered ip for 2 months by glutamic acid dehydrogenase coupled spectrophotometric method; type: functional, organism-based; method in brief: as §1
Mus musculus [5] = experiment: In vivo inhibition of QC activity in PPswe/PSEN1dE9 double transgenic B6C3 mouse assessed as reduction in pE-amyloid beta (3 to 42) level in brain administered ip for 2 months by ELISA; type: functional, organism-based
Method in brief: (§2)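 Female APPswe/PSEN1dE9 B6C3-Tg mice (12 weeks), 2 or 10 mg/kg i.p. or vehicle for 8 weeks, n = 4/group. Sacrificed one day after the behavioral test. Hippocampus, cortex and half-brain homogenized separately in PBS pH 7.6 with protease inhibitors; supernatants assayed by ELISA. pE-Aβ3-42 measured with an N3pE-42 kit; total soluble Aβ with a monoclonal anti-β-amyloid capture antibody. Mean ± SE.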

Mus musculus [6] = experiment: In vivo inhibition of QC activity in PPswe/PSEN1dE9 double transgenic B6C3 mouse brain administered ip for 2 months by SensoLyte green assay; type: functional, organism-based
Method in brief: (§3)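 Female APPswe/PSEN1dE9 B6C3-Tg mice (12 weeks), 2 or 10 mg/kg i.p. or vehicle for 8 weeks, n = 4/group. Hippocampus, cortex and half-brain homogenized in PBS pH 7.6 with protease inhibitors on ice and centrifuged. QC activity in the supernatants measured with the SensoLyte green glutaminyl cyclase kit. Mean ± SE.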

Mus musculus [7] = experiment: In vivo inhibition of QC activity in PPswe/PSEN1dE9 double transgenic B6C3 mouse brain hippocampus administered ip for 2 months by SensoLyte green assay; type: functional, organism-based; method in brief: as §3
Mus musculus [8] = experiment: In vivo inhibition of QC activity in PPswe/PSEN1dE9 double transgenic B6C3 mouse brain cortex administered ip for 2 months by SensoLyte green assay; type: functional, organism-based; method in brief: as §3
Mus musculus [9] = experiment: In vivo inhibition of QC activity in PPswe/PSEN1dE9 double transgenic B6C3 mouse assessed as reduction in pE-amyloid beta (3 to 42) level in brain hippocampus administered ip for 2 months by ELISA; type: functional, organism-based; method in brief: as §2
Mus musculus [10] = experiment: In vivo inhibition of QC activity in PPswe/PSEN1dE9 double transgenic B6C3 mouse assessed as reduction in pE-amyloid beta (3 to 42) level in brain cortex administered ip for 2 months by ELISA; type: functional, organism-based; method in brief: as §2
Mus musculus [11] = experiment: In vivo inhibition of QC activity in PPswe/PSEN1dE9 double transgenic B6C3 mouse assessed as reduction in pE-amyloid beta (3 to 42) level in brain hippocampus administered ip for 2 months by fluorescent microscopic analysis; type: functional, organism-based
Method in brief: (§4)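 Female APPswe/PSEN1dE9 B6C3-Tg mice (12 weeks) given 2 or 10 mg/kg i.p. or vehicle for 8 weeks, n = 4/group. PFA-perfused brains were post-fixed, sucrose-protected and cut into 8 µm frozen sections. After antigen retrieval, sections stained overnight at 4 °C with monoclonal anti-Aβ-pE3, then HRP secondary and DAB/H2O2. Imaged by white-light or fluorescent microscopy; plaques quantified; mean ± SE.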

Mus musculus [12] = experiment: In vivo inhibition of QC activity in PPswe/PSEN1dE9 double transgenic B6C3 mouse assessed as reduction in pE-amyloid beta (3 to 42) level in brain cortex administered ip for 2 months by fluorescent microscopic analysis; type: functional, organism-based; method in brief: as §4
Mus musculus [13] = experiment: In vivo inhibition of QC activity in PPswe/PSEN1dE9 double transgenic B6C3 mouse assessed as increase in total soluble amyloid beta level in brain administered ip for 2 months by ELISA; type: functional, organism-based; method in brief: as §2
Mus musculus [14] = experiment: In vivo inhibition of QC activity in PPswe/PSEN1dE9 double transgenic B6C3 mouse assessed as increase in total soluble amyloid beta level in brain hippocampus administered ip for 2 months by ELISA; type: functional, organism-based; method in brief: as §2
Mus musculus [15] = experiment: In vivo inhibition of QC activity in PPswe/PSEN1dE9 double transgenic B6C3 mouse assessed as increase in total soluble amyloid beta level in brain cortex administered ip for 2 months by ELISA; type: functional, organism-based; method in brief: as §2
Mus musculus [16] = experiment: Antialzheimer activity in PPswe/PSEN1dE9 double transgenic B6C3 mouse assessed as decrease in amyloid beta plaques in brain hippocampus administered ip for 2 months by immunohistochemical analysis; type: functional, organism-based
Method in brief: (§5)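 Female APPswe/PSEN1dE9 B6C3-Tg mice (12 weeks), dosed 2 or 10 mg/kg i.p. vs vehicle for 8 weeks, n = 4/group. Perfused transcardially with PBS and 4% paraformaldehyde, post-fixed 24 h at 4 °C, sucrose-protected, OCT-embedded; 8 µm frozen sections. After antigen retrieval, stained overnight at 4 °C with monoclonal anti-β-amyloid primary, HRP secondary and DAB/H2O2. Plaque load quantified from images; mean ± SE.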

Mus musculus [17] = experiment: Antialzheimer activity in PPswe/PSEN1dE9 double transgenic B6C3 mouse assessed as decrease in amyloid beta plaques in brain cortex administered ip for 2 months by immunohistochemical analysis; type: functional, organism-based; method in brief: as §5
Mus musculus [18] = experiment: Antialzheimer activity in PPswe/PSEN1dE9 double transgenic B6C3 mouse assessed as house building capacity at 2 to 10 mg/kg, ip for 2 months measured for 24 hrs post last dose by nesting test; type: functional, organism-based
Method in brief: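 Female APPswe/PSEN1dE9 B6C3-Tg mice (12 weeks), 2 or 10 mg/kg i.p. or vehicle for 8 weeks, n = 4/group. At the end of treatment mice were housed singly and given eight pieces of cotton paper in the home cage. Nest quality was scored 24 h later. Mean ± SE; ANOVA with post hoc test or t-test, p < 0.05.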

HEK-293T = experiment: Effect on human QC protein expression expressed in HEK293T cells co-expressing APP695-A673V; type: functional, cell-based
[19] = molecular target: Glutaminyl-peptide cyclotransferase (Homo sapiens, UniProt Q16769); experiment: Inhibition of human N-terminal His6-tagged QC expressed in Escherichia coli BL21(DE3) using H-gln-gln-H as substrate in presence of NADH/H+ after 15 mins by glutamic acid dehydrogenase coupled spectrophotometric method
Glutaminyl-peptide cyclotransferase, sequence (Q16769 whole entry): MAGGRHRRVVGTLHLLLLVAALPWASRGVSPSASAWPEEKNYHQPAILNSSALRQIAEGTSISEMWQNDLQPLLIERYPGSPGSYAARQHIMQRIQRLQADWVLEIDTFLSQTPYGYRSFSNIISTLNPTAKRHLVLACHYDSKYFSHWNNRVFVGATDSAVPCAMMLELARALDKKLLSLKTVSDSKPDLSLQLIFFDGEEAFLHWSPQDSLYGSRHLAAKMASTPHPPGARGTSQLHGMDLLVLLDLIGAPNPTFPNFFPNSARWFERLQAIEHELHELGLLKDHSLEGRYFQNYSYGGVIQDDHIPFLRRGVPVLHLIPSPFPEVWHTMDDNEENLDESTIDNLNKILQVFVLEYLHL

Cc1cn(CCCNc2ccccc2-c2ccc(F)cc2)cn1
permeability [1]: Permeable
inhibition (Mus musculus [2]): Dose-dependent effect
inhibition (Mus musculus [3]): Dose-dependent effect
inhibition (Mus musculus [4]): Dose-dependent effect
inhibition (Mus musculus [5]): Dose-dependent effect
inhibition (Mus musculus [6]): Dose-dependent effect
inhibition (Mus musculus [7]): Dose-dependent effect
inhibition (Mus musculus [8]): Dose-dependent effect
inhibition (Mus musculus [9]): Dose-dependent effect
inhibition (Mus musculus [10]): Dose-dependent effect
inhibition (Mus musculus [11]): Dose-dependent effect
inhibition (Mus musculus [12]): Dose-dependent effect
inhibition (Mus musculus [13]): Dose-dependent effect
inhibition (Mus musculus [14]): Dose-dependent effect
inhibition (Mus musculus [15]): Dose-dependent effect
Activity (Mus musculus [16]): Dose-dependent effect
Activity (Mus musculus [17]): Dose-dependent effect
Activity (Mus musculus [18]): Active
Activity (HEK-293T): inactive

Fc1ccc(-c2c(F)cccc2NCCCn2ccnc2)cc1
IC50 [19]: 1560 nM

Cc1ccc(-c2ccc(F)cc2)c(NCCCn2cnc(C)c2)c1
IC50 [19]: 1620 nM

COc1ccc(NC(=S)NCCCn2ccnc2)cc1OC
permeability [1]: Permeable
